OXTR ag: human OXTR agonism. activation, % at 3 µM. AID 2435. actives 0.32% (n = 320,000). P30559. CHO-OTR cells, Fluo-8 calcium fluorescence; normalized: DMSO 0%, oxytocin 100%;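 active = activation above the mean of all tested compounds plus 3 SD, cutoff set per screening run, cut at about 20% in these data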;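 also: peak over basal fluorescence ratio from a 100 s FLIPR kinetic read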
V1aR counter: V1a receptor agonism, counter-screen for OXTR agonists | AID 2797 | actives 0.25% (n = 320,000) | activation, % at 3 µM | P37288 | CHO-V1R cells, Fluo-8 calcium fluorescence, agonist mode; 0% DMSO, 100% 3 nM vasopressin;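 active = activation above the mean activation of all tested compounds plus 3 SD, per screening run, cut at about 20% in these data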;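 also: signal is peak over basal fluorescence ratio across a 100 second FLIPR read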
Target sequence (P37288 whole entry, looked up): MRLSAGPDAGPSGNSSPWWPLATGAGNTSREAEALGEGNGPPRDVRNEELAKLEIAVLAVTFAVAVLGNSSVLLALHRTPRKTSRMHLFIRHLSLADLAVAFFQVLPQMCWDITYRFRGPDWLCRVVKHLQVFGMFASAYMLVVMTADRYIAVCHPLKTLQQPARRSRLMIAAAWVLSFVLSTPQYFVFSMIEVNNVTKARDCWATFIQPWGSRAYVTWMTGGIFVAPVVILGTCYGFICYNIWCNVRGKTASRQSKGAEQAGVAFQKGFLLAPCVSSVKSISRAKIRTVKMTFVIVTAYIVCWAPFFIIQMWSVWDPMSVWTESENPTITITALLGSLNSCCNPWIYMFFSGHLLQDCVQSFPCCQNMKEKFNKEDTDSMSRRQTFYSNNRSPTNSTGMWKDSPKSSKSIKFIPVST
TAAR1 antag: antagonists of human TAAR1; AID 624466; Q96RJ0; CHO RD-HGA16 TAAR1, Fluo-8 calcium fluorescence, antagonist; inhibition, % at 3 µM; actives 1.5% (n = 360,000);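 active = inhibition above a per-plate cutoff, the mean inhibition of test compounds on that plate plus 3 SD, cut at about 49% in these data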
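System: CHO RD-HGA16 cells bearing hTAAR1. Reagent: EC80 β-phenethylamine stimulus. Schedule: seeding 17-24 h prior, 75-min 37 °C, 30-min RT dye loading. Signal: Fluo-8 intracellular calcium dye fluorescence, real-time kinetic reads. Read-out: % inhibition from peak post-agonist over basal fluorescence ratio. Benchmarks: vehicle wells and EC80 agonist wells. Replicates: n of 1.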
OXTR potentiator: human OXTR potentiation; CHO-OTR cells, Fluo-8 calcium fluorescence, potentiator mode; 0% = oxytocin EC15, 100% = EC100; activation, % at 3 µM; actives 0.061% (n = 320,000);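 active = activation above that plate's cutoff, the mean activation of tested compounds plus 3 SD, cut at about 6.6% in these data, passing the limit was not always enough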
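System: human OTR in CHO cells / Also added: sub-maximal oxytocin, roughly EC15 / Control set: EC15 oxytocin low, 75 nM oxytocin high / Schedule: 6 min compound pre-incubation at room temperature, 100 s kinetic read / Compound: single-point 3.0 µM / Replication: singlicate / Technique: Fluo-8 calcium dye fluorescence / Read-out basis: % activation of max/min ratio relative to oxytocin controls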
TAAR1 ag: agonists of human TAAR1 | CHO RD-HGA16 TAAR1, Fluo-8 calcium fluorescence; vehicle wells 0%, saturating PEA agonist 100% | actives 0.99% (n = 360,000) | activation, % at 3 µM;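 active = activation above the mean activation of all test compounds in the run plus 3 SD, cut at about 38% in these data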
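System: CHO RD-HGA16 cells carrying human TAAR1 plus Gα16; Incubation: 17-24 h seeding, 75 min 37 °C dye, 30 min RT; Measured by: Fluo-8 fluorescence, 5 s baseline then 140 s kinetic read; Control set: DMSO and PEA EC100; Replication: single well for each compound.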
TAAR1 ag conf: confirmation of human TAAR1 agonists; shares compounds with TAAR1 ag; CHO RD-HGA16 TAAR1, Fluo-8 calcium fluorescence; scaled: DMSO 0%, maximal phenethylamine 100%; activation, % at 3 µM; actives 82% (n = 2,400);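 active = activation above a cutoff set at the run's mean compound activation plus 3 SD, cut at about 39% in these data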
Ga16 nonsel ag: nonselective agonist in parental cells, TAAR1 agonist counter-screen; shares compounds with TAAR1 ag; CHO-Ga16 parental, Fluo-8 calcium fluorescence; normalized to maximal ATP response, DMSO zero; activation, % at 3 µM; actives 50% (n = 2,400); AID 651787;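 active = activation above the run cutoff, the mean activation over all tested wells plus 3 SD, cut at about 12% in these data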
TAAR1 desens: human TAAR1 agonist that also desensitizes the receptor. CHO RD-HGA16 hTAAR1, Fluo-8 calcium, beta-PEA response inhibition. shares compounds with TAAR1 ag. inhibition, % at 3 µM. actives 46% (n = 2,400);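 active = inhibition above the run cutoff, the mean inhibition of all test compounds plus 3 SD, cut at about 49% in these data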;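 also: beta-PEA stimulus applied at its EC80; loss of beta-PEA calcium signal after compound pretreatment read as receptor desensitization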
Ga16 antag count: nonselective Ga16 antagonism, counter-screen; shares compounds with TAAR1 ag; CHO-Ga16 ATP-induced calcium, Fluo-8 fluorescence; inhibition, % at 3 µM; actives 39% (n = 2,400); AID 651952;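 active = inhibition above the plate's mean compound inhibition plus 3 SD, computed per plate, cut at about 22% in these data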
Numbers stand for hits; - = inactive; . = no result shown. Most compounds without a hit are left out; they make up all but 2.3% or so of the library.

SMILES	OXTR ag	V1aR counter	TAAR1 antag	OXTR potentiator	TAAR1 ag	TAAR1 ag conf	Ga16 nonsel ag	TAAR1 desens	Ga16 antag count
CCN(CC)c1ccc(C=C2SC(=S)NC2=O)cc1	.	.	105	.	120	97	104	101	98
O=C(Nc1ccccc1C(=O)N1CCN(Cc2ccccc2)CC1)c1ccc(F)cc1	-	-	-	-	-	.	.	.	.
CC1(C(=O)NCc2ccccc2)CN(S(C)(=O)=O)CC(=O)N1C1CCN(Cc2ccccc2)CC1 (configuration not stated)	.	.	-	.	-	.	.	.	.
COc1ccc(N2CCN(C(=O)c3ccc(CS(=O)(=O)c4ccc(Br)cc4)o3)CC2)cc1	-	-	-	-	-	.	.	.	.
CN1CCCCC(NC(=O)c2ccccc2)C1=O (configuration not stated)	.	.	-	.	-	.	.	.	.
CCOc1ccc(N/C(N)=N/c2nc(C)cc(C)n2)cc1	-	-	97	-	70	51	39	93	81
O=C(c1coc(=O)c(Br)c1)N1CCC(C(O)(c2ccccc2)c2ccccc2)CC1	-	-	-	-	-	.	.	.	.
CC1CCc2c(sc(NS(=O)(=O)c3ccccc3)c2C(=O)OC(C)C)C1 (configuration not stated)	-	-	-	-	43	-	19	-	26
CCCCCNc1nc(-c2ccccc2)nc(-n2ccnc2)n1	-	-	-	-	-	.	.	.	.
O=C(NC1CCCCC1)c1cccc2c1C(=O)c1ccc(N3CCC(Cc4ccccc4)CC3)cc1S2(=O)=O	-	-	61	-	52	-	29	-	38
NC(Cc1ccc(F)cc1)c1csc(Nc2cc(Oc3ccccc3)ncn2)n1 (configuration not stated)	.	.	-	.	71	85	36	61	43
C[C@H]1CN([C@@H](C)CO)C(=O)c2c(c3ccccc3n2C)-c2ccccc2CO[C@H]1CN(C)C(=O)Nc1cccc(F)c1	.	.	-	.	-	.	.	.	.
C=CC[n+]1c(/C=C/c2ccc(OC(C)=O)c(OC)c2)ccc2ccccc21	-	-	-	-	-	.	.	.	.
O=C(O)[C@H]1CCCC[C@H]1C(=O)NCCc1ccccc1	-	-	85.2	-	85.0	96.8	-	92.0	-
CCN(CC)c1ccc(/C=C2/SC(=O)N(C(C)C)C2=O)o1	.	.	54	.	73	69	73	64	68
CN(CC(=O)NCc1ccccc1)CC(=O)Nc1ccc(Cl)c(C(F)(F)F)c1	23	21	-	-	73	82	25	60	34
O=C(CCCN1C(=O)c2ccccc2C1=O)N1CCc2ccccc2C1	-	-	-	-	69	83	-	-	-
Cn1c(N)c(C(=O)COC(=O)c2ccc(F)cc2Cl)c(=O)n(C)c1=O	-	-	-	-	-	.	.	.	.
Cc1ccc2nc(-c3ccccc3)c(Cc3cccc(Cl)c3)n2c1	.	.	-	.	-	.	.	.	.
O=C(CCS(=O)(=O)c1ccc2c(c1)NC(=O)CO2)NCCc1ccccc1	-	-	-	-	66	62	-	-	-
CCN1C(=O)N[C@H]2C[C@H](C(=O)N3CCCC3)[C@H](C)[C@H](c3ccccc3)C[C@H]21	.	.	-	.	-	.	.	.	.
CCOC(=O)C1=CCN(S(=O)(=O)c2ccc(F)cc2)C1c1ccc(Cl)cc1 (configuration not stated)	.	.	-	.	-	.	.	.	.
Cc1ccc(Nc2cc(C)nc(NCc3ccccc3)n2)cc1	-	-	-	-	56	88	42	-	27
O=C(CSc1nc2scc(-c3ccccc3)c2c(=O)[nH]1)NCCc1ccccc1	-	-	-	-	64	64	-	-	-
CC(=O)NCCNc1nc(NCc2ccccc2)nc2ccsc12	.	.	92	.	91	109	23	101	53
SMILES	OXTR ag	V1aR counter	TAAR1 antag	OXTR potentiator	TAAR1 ag	TAAR1 ag conf	Ga16 nonsel ag	TAAR1 desens	Ga16 antag count
CCC1CN(C(=O)N2CCC(C(=O)NCc3ccccc3OC)CC2)c2ccccc2O1 (configuration not stated)	-	-	-	-	-	.	.	.	.
COc1cc(C(c2nnnn2C2CCCC2)N2CCc3ccccc3C2)ccc1O (configuration not stated)	-	-	99.8	-	85.1	90.7	-	97.4	-
Nc1nonc1-n1nnc(C(=O)N/N=C/c2cccc(F)c2)c1CN1CCCCCC1	-	-	-	-	-	.	.	.	.
c1ccc(C2OCC3(CO2)COC(c2ccccc2)OC3)cc1 (configuration not stated)	-	-	-	-	59	-	-	-	-
CCOC(=O)c1cn(C2CC2)c2c(F)c(F)c(F)cc2c1=O	-	-	-	-	48.7	-	-	-	-
CC1(C)CC(=O)C(C=NCCc2ccc(O)cc2)=C(O)C1	-	-	-	-	66	106	-	79	-
Cc1cc(NC(=O)CCc2c[nH]c3ccccc23)ccc1Nc1cccnc1	.	.	-	.	-	.	.	.	.
Cc1cccc(NC(=O)CSc2nnc(-c3cc(C)n(-c4ccccc4)c3C)o2)c1C	-	-	-	-	-	.	.	.	.
O=c1[nH]c2ccc(NC(=S)Nc3ccc(Cl)cc3)cc2[nH]1	-	-	-	-	53	58	-	-	29
COc1ccc(-c2ccc3c(c2)S(=O)(=O)c2cccc(C(=O)N4CCN(c5ccccn5)CC4)c2C3=O)cc1OC	.	.	-	.	-	.	.	.	.
CCc1ccccc1NC(=O)N1CCc2ccccc2C1	.	.	55	.	80	96	-	82	-
CS(=O)(=O)c1ccc(Cl)c(NC(=O)CN2CCN(S(=O)(=O)/C=C/c3ccccc3)CC2)c1	.	.	-	.	-	.	.	.	.
CCCCc1cc(=O)oc2cc(C)cc(OCC(=O)N[C@@H](CSCc3ccccc3)C(=O)O)c12	-	-	-	-	60	84	44	-	-
COc1ccc2c(c1)[C@@H](NC(=O)C(F)(F)F)[C@@H]1CCCC[C@]21c1ccccc1	.	.	-	.	-	.	.	.	.
COC(=O)C1=C(C)N(Cc2ccccc2C(F)(F)F)C(=NCc2ccc(C(F)(F)F)cc2)NC1c1cccc(Cl)c1 (configuration not stated)	.	.	-	.	-	.	.	.	.
CCOC(=O)CCCn1ccc2cc(S(=O)(=O)N3CCCC3)ccc21	-	-	-	-	-	.	.	.	.

Screens from PubChem BioAssay.
